This is a sample that favours compounds with a hit; in the whole collection about 2.8% have one here.
TNAP act hiacc – increases human TNAP activity under high phosphate acceptor concentration; P05186; purified TNAP, CDP-star luminescence, 1 M DEA, 30 min; stronger effect = higher value; 0 = EDTA background, 1 = DMSO-only activity; activation factor at 20 µM; 200,000 tested, under 10 active;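 active = activation factor at least 2 at 20 µM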
Target sequence (P05186 whole entry, looked up): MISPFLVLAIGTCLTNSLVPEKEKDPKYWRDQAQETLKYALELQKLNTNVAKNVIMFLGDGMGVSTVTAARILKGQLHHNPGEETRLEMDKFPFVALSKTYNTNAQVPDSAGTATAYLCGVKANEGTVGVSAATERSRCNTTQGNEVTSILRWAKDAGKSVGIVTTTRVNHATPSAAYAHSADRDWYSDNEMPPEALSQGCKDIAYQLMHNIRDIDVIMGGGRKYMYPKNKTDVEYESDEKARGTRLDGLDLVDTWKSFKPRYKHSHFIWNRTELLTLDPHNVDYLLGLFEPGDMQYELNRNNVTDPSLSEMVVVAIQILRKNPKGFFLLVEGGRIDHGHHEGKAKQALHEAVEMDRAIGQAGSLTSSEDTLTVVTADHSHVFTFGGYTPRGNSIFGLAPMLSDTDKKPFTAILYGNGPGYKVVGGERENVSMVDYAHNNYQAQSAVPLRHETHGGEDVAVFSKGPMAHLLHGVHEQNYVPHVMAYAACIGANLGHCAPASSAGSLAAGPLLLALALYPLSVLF
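Dosing: 20 µM single point. System: human TNAP. Amount: TNAP 1/800 final. Incubation: 30 min, room temperature. Read-out: TNAP activation factor scaled between EDTA and DMSO control wells. Signal: luminescence from CDP-star hydrolysis. Medium: 1 M DEA, pH 9.8, Mg2+, Zn2+. Control set: EDTA negative control, DMSO positive control.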
RAM network inh – yeast RAM network inhibition. S. cerevisiae dse1pr::URA3 reporter, 5-FOA growth OD615, 2 d; analog-sensitive cbk1-as2 kinase mutant strain. inhibition, % at 50 µM. hit rate 1.8% among 190,000. AID 868;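 active = inhibition above a set limit, 3 SD over mean compound inhibition, cut at about 8.4% in these data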;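 also: inhibition rescues growth on 5-FOA so higher OD means more RAM inhibition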
TNAP inh hiacc – TNAP (human) inhibition, high acceptor; P05186; purified TNAP, CDP-star luminescence, 1 M DEA; inhibition, % at 20 µM; hit rate 0.03% among 200,000;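 active = over 50% inhibition of tissue-nonspecific alkaline phosphatase at 20 µM in the single-dose screen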
TNAP inh noacc – inhibitors of human TNAP without phosphate acceptor; inhibition, % at 20 µM; purified TNAP, CDP-star luminescence, 30 min; hit rate 0.26% among 200,000; AID 1012;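 active = tissue-nonspecific alkaline phosphatase inhibition above about 50% at 20 µM in the single-dose screen, limit read from the data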
Yeast growth inh – chemicals that inhibit yeast BB579 growth in restrictive medium (lifespan-shortening candidates). S. cerevisiae BB579 growth, OD615, 48 h. inhibition, % at 10 µM. hit rate 0.51% among 140,000;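 active = inhibition above a set limit, 3 SD over the mean compound inhibition, cut at about 44% in these data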
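Detection: OD615 turbidity measurement; Material: Saccharomyces cerevisiae DeaD strain BB579, replicative lifespan model yeast; Timing: 48 h exposure, 30 °C; Doses: single 10 µM dose; Medium: CSMM-D restrictive synthetic medium containing dextrose (glucose); Controls: amphotericin B at 10 µg/mL as positive control.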
Yeast lifespan up – extends the lifespan of yeast; S. cerevisiae growth with nicotinamide, OD615; deaD strain in restrictive glucose medium; inhibition of the nicotinamide effect, % at 10 µM; hit rate 0.68% among 130,000; AID 775;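 active = inhibition above a set limit, placed 3 SD over the median of all compounds, cut at about 26% in these data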
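Test system – modified budding yeast, DeaD strain · Compound – single dose 10 µM compound, 0.25% DMSO · Times – culture preincubation 4 h, compound exposure 48 h, both 30 °C · Detection – optical density (absorbance) at 615 nm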
Numbers stand for hits; n = inactive; x = no result given.

SMILES | TNAP act hiacc | RAM network inh | TNAP inh hiacc | TNAP inh noacc | Yeast growth inh | Yeast lifespan up
N#CC1(c2ccccc2)CCCN1C(=O)c1ccccc1Br (stereo unspecified) | n | n | n | n | n | n
CCc1cccc(NC(=O)CCSCCC(=O)Nc2cccc(CC)c2)c1 | n | 9.9 | n | n | n | n
CCOC(=O)c1ccc(N/N=C/c2cc(Br)cc([N+](=O)[O-])c2O)cc1 | n | n | 56 | n | x | x
O=CNn1cnc2c(oc3nc(-c4ccccc4)cc(-c4ccco4)c32)c1=O | n | n | n | n | x | x
C=CCn1c(SCC(=O)N2CCOCC2)nc2sc3c(c2c1=O)CCCC3 | n | n | n | n | n | n
Cc1ccc(-n2c(SCc3ccc(C#N)cc3)nnc2-c2ccccn2)cc1 | n | n | n | n | n | n
Cc1cc(NS(=O)(=O)c2ccc(NC(=S)NC(=O)c3ccc(Cl)cc3Cl)cc2)no1 | n | n | n | n | n | n
CCC(C)OC(=O)C1C(c2ccccc2)C(C(=O)O)C1c1ccccc1 (stereo unspecified) | n | n | n | n | n | 37.4
COc1nc(N=C(N)N)nc2ccc(C)cc12 | n | n | n | n | n | n
Cc1ccc(NC(=O)c2c(C(F)(F)F)nn(C)c2SCc2ccc(Cl)cc2)cc1C | n | 11 | n | n | n | n
CO/N=C/C(=N\Nc1ccc(C)cc1)C(=O)c1ccc(OC)cc1 | n | 10 | n | n | n | n
Cc1ccccc1NC(=O)c1sc(Cl)nc1-c1ccccc1 | n | n | n | n | n | n
CCCn1c2c(c(O)c(C(=O)Nc3ccccn3)c1=O)CCCC2 | n | x | n | n | x | x
CCC(C)[C@H](NC(=O)NCC1CCCO1)C(=O)OC (stereo partly specified) | n | n | n | n | n | n
CC(C)Sc1nsc2nc(=O)c(/C=C3\C=Nc4ccccc43)c(N)n12 | n | n | n | 62 | x | x
CCOCCCNC(=O)c1ccc(NC(C)=O)cc1 | n | n | n | n | n | n
CCn1ccnc1CN(C)Cc1cn[nH]c1-c1ccc(F)cc1F | n | n | n | 85 | x | x
COc1ccc(-c2nc(CSCC(=O)NCc3ccc4c(c3)OCO4)c(C)o2)cc1OC | n | n | n | n | n | n
Cc1ccc(S(=O)(=O)N2CCC(=O)N(C(CO)Cc3ccccc3)CC2)cc1 (stereo unspecified) | n | n | n | n | n | n
CCC1CC(C)(C(=O)Nc2ccc(S(N)(=O)=O)cc2)OC1=O (stereo unspecified) | n | n | n | n | n | 49
Cc1nc2ccccc2c2nc3ccccc3n12 | n | n | n | n | 92 | n
CCOC(=O)c1cccnc1SCC(=O)N(CC)c1cccc(C)c1 | n | n | n | n | n | n
COc1cc(CNCCN2CCOCC2)ccc1OCc1cccc(Cl)c1 | n | n | n | n | 52.5 | n
Cc1ccc(NC(=O)CCSCCC(=O)Nc2ccc(C)c(C)c2)cc1C | n | 9.8 | n | n | n | n
Cc1ccn2c(Nc3ccccc3C)c(-c3cccnc3)nc2c1 | n | n | n | n | x | x
SMILES | TNAP act hiacc | RAM network inh | TNAP inh hiacc | TNAP inh noacc | Yeast growth inh | Yeast lifespan up
O=C(CCCc1nc2ccccc2s1)N1CCN(S(=O)(=O)c2cccs2)CC1 | n | 8.8 | n | n | n | n
Cc1ccc(C(=O)NC(=S)NCC2CCCO2)cc1 (stereo unspecified) | n | n | n | n | n | 31.9
O=C(COC(=O)Cc1cccc2ccccc12)Nc1ccccc1-c1ccccc1 | n | 10.6 | n | n | n | n
Cc1ccccc1-n1c(SCC(=O)c2c(N)n(C)c(=O)n(C)c2=O)nnc1-c1cccnc1 | n | n | n | n | n | n
COCCNC(=O)C(c1ccc(F)cc1)N(C(=O)CCC(=O)Nc1nccs1)c1cccc(C)c1 (stereo unspecified) | n | 9.6 | n | n | x | x
COc1ccc(Cn2c(C)c(C)c(C#N)c2NC(=O)Nc2cccc(Cl)c2)cc1 | n | n | n | n | n | n
O=S(=O)(c1ccc(Cl)c(NC(=S)Nc2cccc(O)c2)c1)N1CCOCC1 | n | n | n | n | n | 27
O=[n+]1c2c(n([O-])c3cc(F)c(F)cc31)CCCC2 | n | n | n | n | n | n
O=C(N/N=C/c1cccc(O)c1)c1ccc(COc2ccc3c(c2)CCC3)o1 | n | n | n | n | n | n
Cc1c(NC(=O)COC(=O)/C=C/c2ccc(Cl)cc2)c(=O)n(-c2ccccc2)n1C | n | n | n | n | x | x
CC1CCCN(c2ccc(C(=O)NCc3ccc4c(c3)OCO4)cc2[N+](=O)[O-])C1 (stereo unspecified) | n | 8.5 | n | n | n | n
CN(C)c1ccc(C(=O)OCC(=O)NC2CCCCC2)cc1 | n | n | n | n | n | n
CSCCC(NC(=O)c1ccccc1)C(=O)OCC(=O)Nc1ccc(C)c(Cl)c1 (stereo unspecified) | n | n | n | n | n | n
CCOC(=O)N1CCN(Cc2nc3c(c(=O)[nH]c(=O)n3C)n2Cc2cc(C)ccc2C)CC1 | n | n | n | n | n | n
CC(C)Cn1cnc2c(c(-c3ccccc3)c(-c3ccccc3)n2Cc2ccco2)c1=N | n | n | n | n | n | 28.3
CCOc1ccc(NC(C(=O)Nc2cccc(C(C)=O)c2)c2ccccc2)cc1 (stereo unspecified) | n | n | n | n | n | n
O=C(c1cccc(Cl)c1)N1CCC(=O)N(C(COCc2cccc(Cl)c2)Cc2ccccc2)CC1 (stereo unspecified) | n | 9.5 | n | n | n | n
Cc1cc(-c2ccc(Cl)s2)n[nH]1 | n | n | n | 55 | n | n
COc1ccccc1NC(=O)C1=C(C)NC(=O)NC1c1ccc(C)cc1 (stereo unspecified) | n | n | n | n | n | n
COC(=O)CC1=NN(c2ccc(OC)cc2)C(=O)/C1=C\c1ccc(Cl)cc1 | n | n | n | n | n | 31
CC(=O)OCCNc1cc(SCc2ccco2)c2nonc2c1[N+](=O)[O-] | n | 9.5 | n | n | n | n
CS(=O)(=O)c1ccc2nc(NC(=O)c3ccc(S(=O)(=O)NCC4CCCO4)cc3)sc2c1 (stereo unspecified) | n | n | n | n | x | x
COC(=O)c1sccc1NC(=O)CSc1cccc(Cl)c1Cl | n | 8.7 | n | n | n | n
O=C(NCc1ccccc1Cl)c1ccccc1CCc1ccccc1 | n | n | n | n | n | 32
Cc1ccc2nc(CSc3nnc(Nc4ccccc4F)s3)cc(=O)n2c1 | n | n | n | n | n | n
CCC(=O)NC(=S)NNC(=O)c1ccc(OC)cc1 | n | n | n | n | n | n
COc1c2ccc(C(=O)NCCCCc3ccccc3)cc2nn1C | n | n | n | n | n | n
Cc1ccc(OCc2nnc(SCc3ccc(C#N)cc3)n2-c2ccc(C)cc2)cc1 | n | 8.5 | n | n | n | n
CCCOc1cccc(NC(=O)c2cc(C)oc2C)c1 | n | n | n | n | n | n
